ChEMBL document CHEMBL5357047, “The development of thymol-isatin hybrids as broad-spectrum antibacterial agents with potent anti-MRSA activity” (RSC Med Chem, 2024)
In brackets after ≈: the same amount, converted by molar mass. Activity calls are given as the source filed them. The rule behind the calls is not given here.

What was measured:
[1] = system: Staphylococcus aureus; assay: Anti-biofilm activity against Methicillin-resistant Staphylococcus aureus assessed as reduction in biofilm formation at 1/2XMIC measured after 48 hrs by crystal violet staining based analysis; assay type: functional
How it was run: (§1)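 Non-adherent cells washed off with water, stained with 0.5% crystal violet 30 min at 25 °C, dye eluted with 95% ethanol, OD 545 nm. Reported as % reduction versus untreated control. Triplicate.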

[2] = system: Staphylococcus epidermidis; assay: Bactericidal activity against Staphylococcus epidermidis MTCC 435 assessed as inhibition of bacterial growth measured after 48 hrs by agar plate method; assay type: functional
How it was run: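 MBC: 10 μL from wells showing no INT colour change after broth microdilution subcultured on drug-free Mueller Hinton agar, 48 h at 37 °C aerobically; lowest concentration with no visible growth taken as MBC (μM). Triplicate.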

[3] = system: Staphylococcus aureus; assay: Anti-biofilm activity against Methicillin-resistant Staphylococcus aureus assessed as interruption in well organized and aggregated biofilm at 1/2 to 2X MIC measured after 48 hrs by scanning electron microscopy; assay type: functional, organism-based
[4] = Toxicity against Galleria mellonella assessed as visible injury at 20 mg/kg measured every 12 hrs for 120 hrs; assay type: organism-based; conditions: in vivo
How it was run: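 Uninfected Galleria mellonella larvae (0.2–0.4 g, ten per group) given 20 mg kg−1 compound, alongside untreated, PBS and PBS + 2% DMSO vehicle controls; held at 37 °C and checked every 12 h for 120 h. Larvae that turned black and gave no response to stimulus counted dead; percentage survival recorded.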

[5] = system: Staphylococcus aureus; assay: Anti-biofilm activity against Methicillin-resistant Staphylococcus aureus assessed as cell leakage and irregular surface at 1 to 2X MIC measured after 48 hrs by scanning electron microscopy; assay type: functional, organism-based
[6] = Toxicity against Galleria mellonella assessed as survival rate of larva at 20 mg/kg measured every 12 hrs for 120 hrs; assay type: organism-based; conditions: in vivo
How it was run: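 Uninfected Galleria mellonella larvae (0.2–0.4 g, 10 per group) given 20 mg kg−1. Controls: untreated, PBS, and PBS + 2% DMSO vehicle. Held at 37 °C and monitored every 12 h for 120 h; larvae that were black and unresponsive counted dead. Percentage survival plotted.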

[7] = system: Staphylococcus aureus; assay: Bacteriostatic activity against Methicillin-resistant Staphylococcus aureus assessed as reduction in colony formation units at 1/2XMIC measured after 48 hrs by time-kill assay; assay type: functional, organism-based
How it was run: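 Samples taken at 1, 2, 4, 8, 12, 24 and 48 h, diluted in 0.9% saline and plated on Mueller Hinton agar (48 h, 37 °C). CFU counted and log10 CFU mL−1 plotted against time. Triplicate.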

[8] = system: Staphylococcus aureus; assay: Antibacterial activity against clinically isolated Methicillin-resistant Staphylococcus aureus assessed as inhibition of bacterial growth measured after 48 hrs by broth microdilution method; assay type: functional
[9] = system: Staphylococcus aureus; assay: Antibacterial activity against Methicillin-resistant Staphylococcus aureus ATCC 33591 assessed as inhibition of bacterial growth measured after 48 hrs by broth microdilution method; assay type: functional
[10] = system: Staphylococcus aureus; assay: Antibacterial activity against clinically isolated Staphylococcus aureus RBRJ010 assessed as inhibition of bacterial growth measured after 48 hrs by broth microdilution method; assay type: functional
[11] = system: Galleria mellonella; assay: Modulation of immune response in MRSA-infected Galleria mellonella systemic infection model assessed as reduction in haemocytes in larva's circulating lymph at 10 mg/kg measured after 24 to 48 hrs by fluorescent microscopic analysis; assay type: functional, organism-based; conditions: time 24-48 hrs
How it was run: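 Galleria mellonella larvae (0.2–0.4 g, ten per group) injected in the last proleg with MRSA, 5 × 10^8 cells per larva, then given 10 mg kg−1 compound; kept at 37 °C. Hemolymph collected on ice at 24 and 48 h post inoculation, diluted in PBS, counted with an automated cell counter and viewed with trypan blue (0.1%) under a fluorescent microscope.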

[12] = system: Staphylococcus aureus; assay: Anti-biofilm activity against Methicillin-resistant Staphylococcus aureus assessed as biofilm volume/area at 1/2XMIC measured after 48 hrs by crystal violet staining based phase contrast microscopy (reference value: 18.37 +/-1.14 um3/um2); assay type: functional
[13] = system: Staphylococcus aureus; assay: Anti-biofilm activity against Methicillin-resistant Staphylococcus aureus assessed as reduction in biofilm formation at 1XMIC measured after 48 hrs by crystal violet staining based analysis; assay type: functional; how it was run: as §1
[14] = system: Staphylococcus aureus; assay: Anti-biofilm activity against Methicillin-resistant Staphylococcus aureus assessed as biofilm substrate coverage at 1XMIC measured after 48 hrs by crystal violet staining based phase contrast microscopy (reference value: 81.43+/-3.57%); assay type: functional
[15] = system: Staphylococcus aureus; assay: Bactericidal activity against Staphylococcus aureus MTCC 740 assessed as inhibition of bacterial growth measured after 48 hrs by agar plate method; assay type: functional
How it was run: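 MBC: aliquots from microdilution wells without colour change subcultured on drug-free Mueller Hinton agar, 48 h at 37 °C aerobically. MBC is the lowest concentration with no visible growth. Triplicate.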

[16] = system: Staphylococcus aureus; assay: Anti-biofilm activity against Methicillin-resistant Staphylococcus aureus assessed as biofilm substrate coverage at 2XMIC measured after 48 hrs by crystal violet staining based phase contrast microscopy (reference value: 81.43+/-3.57%); assay type: functional
[17] = system: Staphylococcus aureus; assay: Disruption of biofilms against 48 hrs preformed Methicillin-resistant Staphylococcus aureus assessed as eradication of biofilms measured after 24 hrs by crystal violet staining method; assay type: functional
How it was run: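 MRSA (1 × 10^5 CFU mL−1, diluted 1:100) grown 48 h at 37 °C in tryptone soy broth with 3% glucose. […] Saline wash, 95% ethanol fixation 30 min, 0.1% crystal violet 30 min at 25 °C, elution with 95% ethanol, OD 545 nm. MBEC determined. Triplicate.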

[18] = molecular target: T1, 4,4'-diapophytoene synthase (Staphylococcus aureus) (UniProt A9JQL9); assay: Inhibition of CrtM in Methicillin-resistant Staphylococcus aureus assessed as inhibition of staphyloxanthin production at 1/4 to 1/16XMIC measured after 48 hrs
T1 sequence (whole entry): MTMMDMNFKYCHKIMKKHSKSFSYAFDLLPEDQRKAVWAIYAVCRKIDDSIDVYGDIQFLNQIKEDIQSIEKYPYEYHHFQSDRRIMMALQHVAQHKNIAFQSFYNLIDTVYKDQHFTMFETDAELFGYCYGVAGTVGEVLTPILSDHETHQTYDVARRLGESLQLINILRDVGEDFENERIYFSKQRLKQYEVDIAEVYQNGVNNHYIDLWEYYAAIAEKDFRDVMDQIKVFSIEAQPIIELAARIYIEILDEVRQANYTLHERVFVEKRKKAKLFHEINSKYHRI

[19] = system: Enterococcus faecalis; assay: Antibacterial activity against Enterococcus faecalis MTCC 439 assessed as inhibition of bacterial growth at 50 uM measured after 48 hrs by agar well diffusion method; assay type: functional; conditions: read-out: IZ
[20] = system: Staphylococcus aureus; assay: Antibacterial activity against Staphylococcus aureus MTCC 740 assessed as inhibition of bacterial growth at 50 uM measured after 48 hrs by agar well diffusion method; assay type: functional; conditions: read-out: IZ
[21] = system: Staphylococcus aureus; assay: Anti-biofilm activity against Methicillin-resistant Staphylococcus aureus assessed as biofilm volume/area at 1XMIC measured after 48 hrs by crystal violet staining based phase contrast microscopy (reference value: 18.37 +/-1.14 um3/um2); assay type: functional
[22] = system: Staphylococcus aureus; assay: Anti-biofilm activity against Methicillin-resistant Staphylococcus aureus assessed as reduction in biofilm formation at 2XMIC measured after 48 hrs by crystal violet staining based analysis; assay type: functional; how it was run: as §1
[23] = system: Staphylococcus aureus; assay: Antibacterial activity against Methicillin-resistant Staphylococcus aureus ATCC 33591 assessed as inhibition of bacterial growth at 50 uM measured after 48 hrs by agar well diffusion method; assay type: functional; conditions: read-out: IZ
How it was run: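 Agar well diffusion on Mueller Hinton agar seeded with bacteria at 0.5 McFarland. […] Incubated 48 h at 37 °C aerobically; zone of inhibition diameter (mm) measured. Triplicate.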

Cc1ccc(C(C)C)c(OCc2cn(CCCN3C(=O)C(=O)c4ccccc43)nn2)c1
inhibition (INH) [1]: 78.43%
MBC [2]: 7.8 µM (≈ 3.26 µg/mL)
Activity [3]: Active
Activity [4]: Non-Toxic
Activity [5]: Active
survival at 120 h [6]: 90%
Activity [7]: Active
MIC [8]: 1.9 µM (≈ 0.795 µg/mL)
MIC [9]: 3.9 µM (≈ 1.63 µg/mL)
MIC [10]: 1.9 µM (≈ 0.795 µg/mL)
Activity [11]: Active
Activity [12]: 3.48 um3/um2
inhibition (INH) [13]: 89.63%
Activity [14]: 5.11%
MBC [15]: 3.9 µM (≈ 1.63 µg/mL)
Activity [16]: 1.83%
MBEC [17]: 7.8 µM
inhibition [18]: Dose-Dependent Effect
zone of inhibition at 50 µM [19]: 18.5 mm
zone of inhibition at 50 µM [20]: 28.6 mm
Activity [21]: 1.57 um3/um2
inhibition (INH) [22]: 96.21%
zone of inhibition at 50 µM [23]: 27.5 mm
